Measured values from ChEMBL document CHEMBL1147977, “UDP acting at P2Y6 receptors is a mediator of microglial phagocytosis” (2007).
Activity calls are given as the source filed them. No cut-off for these calls is given here.

Key:
Hippocampus [1] = assay: Induction of phagocytosis in Wistar rat hippocampal CA3 region assessed as increase in number of microglia at 10 mg/kg, ip; format: functional, organism-based; design: dose 10 mg/kg
How it was run: (§1)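 Rats given 10 mg kg⁻¹ i.p.; fluorescent microspheres injected into hippocampal CA3, antagonist injected into CA3 (antisense/mismatch oligonucleotide into third ventricle); microspheres taken up or attached by anti-Iba1-stained microglia counted by confocal microscopy; ANOVA with Scheffe test.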

Rattus norvegicus = assay: Increase in P2Y6 receptor protein expression in Wistar rat brain at 10 mg/kg, ip after 72 hrs by Western blotting; format: functional, organism-based; design: dose 10 mg/kg
How it was run: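 Rats given 10 mg kg⁻¹ i.p. (saline-injected controls); brains removed 72 h later and hippocampal P2Y₆ receptor protein quantified by western blot; 8 control and 7 treated experiments.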

Neuron [2] = assay: Increase in UTP level in Wistar rat hippocampal neuron at 10 mg/kg, ip by microdialysis; format: functional, organism-based; design: dose 10 mg/kg; conditions: Hippocampus, TDE = time-dependent effect
Microglia [3] = assay: Increase in phagocytosis in Wistar rat microglia assessed as uptake of microspheres by FACS; format: functional, cell-based
How it was run: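 Cultured primary rat microglia incubated 20 min with fluorescent latex beads plus agonist (5–1,000 μM); bead uptake quantified by flow cytometry; three experiments.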

Neuron [4] = assay: Increase in P2Y6 receptor protein expression in Wistar rat neurons; format: functional, cell-based
How it was run: (§2)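 Rats given 10 mg kg⁻¹ i.p.; brain sections immunostained for P2Y₆ receptor and co-stained for microglia (OX42), astrocytes (GFAP) or neurons (NeuN) to assess colocalization.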

Hippocampus [5] = assay: Induction of neuronal loss in Wistar rat hippocampal CA3 region assessed as increase in number of microglia by immunohistochemical analysis; format: functional, tissue-based
How it was run: (§3)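 Rats given 10 mg kg⁻¹ i.p.; 72 h later hippocampal sections double-stained with anti-NeuN (neurons) and anti-Iba1 (microglia) to assess CA1 and CA3 neuronal loss and microglial number.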

Neuron [6] = assay: Induction of neuronal loss in Wistar rat neurons at 10 mg/kg, ip after 2-3 days; format: functional, organism-based; design: dose 10 mg/kg
Microglia [7] = assay: Increase in P2Y6 receptor protein expression in Wistar rat microglia; format: functional, cell-based; how it was run: as §2
Hippocampus [8] = assay: Upregulation of P2Y6 receptor mRNA signals in Wistar rat hippocampal CA3 region assessed as increase in number of microglia by in situ hybridization after 3 days; format: functional, tissue-based
How it was run: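 Rats given 10 mg kg⁻¹ i.p.; 3 days later hippocampal sections probed by in situ hybridization with P2Y₆ antisense RNA probe, then stained with anti-Iba1 to identify microglia bearing receptor mRNA in CA3.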

Astrocyte = assay: Increase in P2Y6 receptor protein expression in Wistar rat astrocytes; format: functional, cell-based; how it was run: as §2
Neuron [9] = assay: Increase in UTP level in Wistar rat hippocampal neuron at 100 uM after 1 hr by HPLC in presence of ARL67156
Microglia [10] = assay: Reversal of increase drug-induced phagocytosis in Wistar rat microglia assessed as uptake of microspheres by FACS in presence of MRS2578; format: functional, cell-based
How it was run: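 Microglia incubated 20 min with supernatant from hippocampal neurons treated ±100 μM kainate for 1 h, with or without 1 μM antagonist; fluorescent latex bead uptake measured by flow cytometry; at least four independent experiments.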

Hippocampus [11] = assay: Reversal of drug-induced phagocytosis in Wistar rat hippocampal CA3 region assessed as increase in number of microglia at 10 mg/kg, ip in presence of MRS2578; format: functional, organism-based; design: dose 10 mg/kg; how it was run: as §1
Hippocampus [12] = assay: Induction of neuronal loss in Wistar rat hippocampal CA1 region assessed as increase in number of microglia by immunohistochemical analysis; format: functional, tissue-based; how it was run: as §3
[13] = Induction of phagocytosis in Wistar rat microglia assessed as uptake of microspheres at 100 uM after 20 mins by FACS; format: functional
How it was run: (§4)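 Rat primary cultured microglia incubated with agonist for 20 min, with UDP tested at 5–1,000 μM, in the presence of fluorescent latex microspheres. Bead uptake is quantified by FACS, and results are expressed relative to uptake with 100 μM UDP alone. Values are means ± s.e.m. of about three or four experiments.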

[14] = target: P2Y purinoceptor 6 (Rattus norvegicus) (UniProt Q63371); assay: Effect on P2Y6 receptor-mediated cell motility in Wistar rat microglia assessed as formation of lamellipodia-like membrane ruffles at 10 uM after 5 mins
Sequence of P2Y purinoceptor 6 (Rattus norvegicus) (Q63371 whole entry): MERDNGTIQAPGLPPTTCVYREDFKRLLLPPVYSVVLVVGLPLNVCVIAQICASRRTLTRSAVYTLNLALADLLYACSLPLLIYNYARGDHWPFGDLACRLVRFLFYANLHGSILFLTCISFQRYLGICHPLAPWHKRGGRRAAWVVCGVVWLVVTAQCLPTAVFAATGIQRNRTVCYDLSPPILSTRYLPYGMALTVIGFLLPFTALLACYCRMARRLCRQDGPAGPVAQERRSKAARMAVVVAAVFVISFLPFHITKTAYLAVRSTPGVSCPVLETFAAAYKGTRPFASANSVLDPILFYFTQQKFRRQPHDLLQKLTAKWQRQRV
How it was run: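 Cultured primary rat microglia stimulated 5 min with agonist, then fixed, permeabilized and phalloidin-stained; lamellipodia-like membrane ruffles scored by microscopy.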

[15] = target: P2Y purinoceptor 6 (Rattus norvegicus) (UniProt Q63371); assay: Effect on P2Y6 receptor-mediated cell motility in Wistar rat microglia at 100 uM by chemotaxis assay
How it was run: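 Chemotaxis of cultured primary rat microglia toward agonist (100 μM) assessed in a Dunn chemotaxis chamber.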

[16] = target: P2Y purinoceptor 6 (Rattus norvegicus) (UniProt Q63371); assay: Effect on P2Y6 receptor-mediated cell motility in Wistar rat microglia assessed as formation of lamellipodia-like membrane ruffles at 100 uM after 5 mins
How it was run: (§5)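 Rat primary cultured microglia stimulated for 5 min with 100 μM UDP or 10 μM ATP, then fixed, permeabilized and stained with phalloidin. Membrane ruffles and other actin structures are assessed by microscopy.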

[17] = target: P2Y purinoceptor 6 (Rattus norvegicus) (UniProt Q63371); assay: Activity at P2Y6 receptor in Wistar rat microglia assessed as inhibition of intracellular calcium concentration at 100 uM after 600 secs by ratiometric fura-2 fluorescence method in presence of xestospongin C; format: functional, cell-based
How it was run: (§6)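 Cultured rat primary microglia. Intracellular Ca2+ measured as the change in the 340/380 nm Fura-2 fluorescence ratio after stimulation with 100 μM UDP, alone or with inhibitors. The maximal UDP-alone response is the control, and responses are expressed as percent of control. Values are means ± s.e.m. of 24–36 cells from at least three independent experiments.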

Microglia [18] = assay: Effect on formation of phagocytotic cup in Wistar rat microglia at 100 uM after 5 mins; format: functional, cell-based; how it was run: as §5
Microglia [19] = assay: Reversal of drug-induced phagocytosis in Wistar rat microglia at 100 uM in presence of thapsigargin; format: functional, cell-based
How it was run: (§7)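 Rat primary cultured microglia stimulated with 100 μM UDP, with or without reactive blue 2 (30–100 μM), suramin (300 μM), MRS2578 (0.01–3 μM), thapsigargin (1 μM), staurosporine (5 μM) or U73122 (10 μM). Uptake of fluorescent latex microspheres during the 20-min incubation is quantified by FACS. Values are means ± s.e.m.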

[20] = target: P2Y purinoceptor 6 (Rattus norvegicus) (UniProt Q63371); assay: Activity at P2Y6 receptor in Wistar rat microglia assessed as inhibition of intracellular calcium concentration at 100 uM in presence of suramin by ratiometric fura-2 fluorescence method; format: functional, cell-based; how it was run: as §6
[21] = target: P2Y purinoceptor 6 (Rattus norvegicus) (UniProt Q63371); assay: Activity at P2Y6 receptor in Wistar rat microglia assessed as inhibition of intracellular calcium concentration at 100 uM by ratiometric fura-2 fluorescence method in presence of reactive blue 2; format: functional, cell-based; how it was run: as §6
Microglia [22] = assay: Reversal of drug-induced phagocytosis in Wistar rat microglia at 100 uM in presence of staurosporine; format: functional, cell-based; how it was run: as §7
[23] = target: P2Y purinoceptor 6 (Rattus norvegicus) (UniProt Q63371); assay: Activity at P2Y6 receptor in Wistar rat microglia assessed as inhibition of intracellular calcium concentration at 100 uM after 300 secs by ratiometric fura-2 fluorescence method in presence of U73122; format: functional, cell-based; how it was run: as §6
Microglia [24] = assay: Induction of phagocytosis in Wistar rat microglia assessed as uptake of microspheres after 20 mins by FACS; format: functional, cell-based; how it was run: as §4
[25] = target: T1, Cysteinyl leukotriene receptor 1 (Rattus norvegicus) (UniProt Q924T8); assay: Agonist activity at CysLT1 receptor in Wistar rat microglia assessed as increase in intracellular calcium concentration at 30 uM by ratiometric fura-2 fluorescence method; format: functional, cell-based
T1 sequence (whole entry): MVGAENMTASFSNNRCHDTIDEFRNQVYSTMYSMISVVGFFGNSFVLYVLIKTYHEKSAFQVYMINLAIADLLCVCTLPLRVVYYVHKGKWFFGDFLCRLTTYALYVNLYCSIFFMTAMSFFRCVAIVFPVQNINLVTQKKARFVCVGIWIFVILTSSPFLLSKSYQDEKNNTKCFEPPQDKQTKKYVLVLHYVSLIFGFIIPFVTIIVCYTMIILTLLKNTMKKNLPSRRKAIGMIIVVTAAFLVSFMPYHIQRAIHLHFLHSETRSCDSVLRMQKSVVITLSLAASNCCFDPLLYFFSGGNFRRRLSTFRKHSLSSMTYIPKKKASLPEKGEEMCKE

[26] = target: P2Y purinoceptor 6 (Rattus norvegicus) (UniProt Q63371); assay: Activity at P2Y6 receptor in Wistar rat microglia assessed as inhibition of intracellular calcium concentration at 100 uM by ratiometric fura-2 fluorescence method in presence of MRS2578; format: functional, cell-based; how it was run: as §6
Microglia [27] = assay: Effect on formation of phagosome-like vacuoles in Wistar rat microglia at 100 uM after 5 mins; format: functional, cell-based; how it was run: as §5
Microglia [28] = assay: Reversal of drug-induced phagocytosis in Wistar rat microglia at 100 uM in presence of U73122; format: functional, cell-based; how it was run: as §7
Microglia [29] = assay: Effect on formation of F-actin aggregation in Wistar rat microglia at 100 uM after 5 mins; format: functional, cell-based; how it was run: as §5
[30] = target: P2Y purinoceptor 6 (Rattus norvegicus) (UniProt Q63371); assay: Agonist activity at P2Y6 receptor in Wistar rat microglia assessed as increase in intracellular calcium concentration by ratiometric fura-2 fluorescence method; format: functional, cell-based
How it was run: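 Rat primary cultured microglia loaded with Fura-2. The rise in [Ca2+]i is read as the change in the 340/380 nm fluorescence ratio. UDP is applied over a concentration range, and the fraction of responding cells is also scored.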

Microglia [31] = assay: Reversal of drug-induced of phagocytosis in Wistar rat microglia at 100 uM in presence of reactive blue 2; format: functional; how it was run: as §7
Microglia [32] = assay: Reversal of drug-induced phagocytosis in Wistar rat microglia at 100 uM in presence of MRS2578; format: functional; how it was run: as §7
Microglia [33] = assay: Effect on formation of filopodia-like protrusions in Wistar rat microglia at 100 uM after 5 mins; format: functional, cell-based; how it was run: as §5
[34] = target: P2Y purinoceptor 6 (Rattus norvegicus) (UniProt Q63371); assay: Activity at P2Y6 receptor in Wistar rat microglia assessed as inhibition of intracellular calcium concentration at 100 uM after 600 secs by ratiometric fura-2 fluorescence method in presence of thapsigargin; format: functional, cell-based; how it was run: as §6
Microglia [35] = assay: Reversal of drug-induced of phagocytosis in Wistar rat microglia at 100 uM in presence of suramin; format: functional; how it was run: as §7

SMILES: C=C(C)[C@H]1CN[C@H](C(=O)O)[C@H]1CC(=O)O [KAINIC ACID]
- Activity (Hippocampus [1]): Active
- Activity (Rattus norvegicus): Active
- Activity (Neuron [2]): tde
- Activity (Microglia [3]): Active
- Activity (Neuron [4]): inactive
- Activity (Hippocampus [5]): Active
- Activity (Neuron [6]): Active
- Activity (Microglia [7]): Active
- Activity (Hippocampus [8]): Active
- Activity (Astrocyte): inactive
- Activity (Neuron [9]): 10.5 µM
- Activity (Microglia [10]): Active
- Activity (Hippocampus [11]): Active
- Activity (Hippocampus [12]): Active

SMILES: Nc1nc2c(ncn2[C@@H]2O[C@H](COP(=O)(O)OP(=O)(O)O)[C@@H](O)[C@H]2O)c(=O)[nH]1
- Activity [13]: 49.7%

SMILES: Nc1ncnc2c1ncn2[C@@H]1O[C@H](COP(=O)(O)OP(=O)(O)O)[C@@H](O)[C@H]1O [ADENOSINE DIPHOSPHATE]
- Activity [13]: 0.3%

SMILES: Nc1ncnc2c1ncn2[C@@H]1O[C@H](COP(=O)(O)OP(=O)(O)OP(=O)(O)O)[C@@H](O)[C@H]1O
- Activity [14]: Active
- Activity [15]: Active

SMILES: O=c1ccn([C@@H]2O[C@H](COP(=O)(O)OP(=O)(O)O)[C@@H](O)[C@H]2O)c(=O)[nH]1
- Activity [16]: inactive
- Activity [17]: Active
- Activity (Microglia [18]): Active
- Activity (Microglia [19]): Active
- Activity [20]: Active
- Activity [21]: Active
- Activity (Microglia [22]): Active
- Activity [23]: Active
- Activity (Microglia [24]): Dose-dependent effect
- Activity [25]: Active
- Activity [15]: inactive
- Activity [26]: Active
- Activity (Microglia [27]): Active
- Activity (Microglia [28]): Active
- Activity (Microglia [29]): Active
- Activity [30]: Dose-dependent effect
- Activity (Microglia [31]): Active
- Activity (Microglia [32]): Active
- Activity (Microglia [33]): Active
- Activity [34]: Active
- Activity (Microglia [35]): Active
